In ChEMBL document CHEMBL1649110, “Pharmacodynamics of minocycline against Staphylococcus aureus in an in vitro pharmacokinetic model” (Antimicrob Agents Chemother, 2008):
Values after ≈ are worked out from the molar mass of the structure shown. Active and inactive are the calls of the source. No cut-off for these calls is given here.

What was measured:
Staphylococcus aureus [1] = assay: Bactericidal activity against Staphylococcus aureus assessed as log reduction in bacterial count; type: functional
Staphylococcus aureus [2] = assay: Bactericidal activity against Staphylococcus aureus infected in in vitro hollow-fiber PK model at 400 mg administered every 24 hrs; type: functional, organism-based
Staphylococcus aureus [3] = assay: Bactericidal activity against Staphylococcus aureus infected in in vitro hollow-fiber PK model at 200 mg administered every 24 hrs; type: functional, organism-based
Staphylococcus aureus [4] = assay: Bactericidal activity against Staphylococcus aureus infected in in vitro hollow-fiber PK model at 200 mg administered every 12 hrs; type: functional, organism-based
Staphylococcus aureus [5] = assay: Bactericidal activity against Staphylococcus aureus infected in in vitro hollow-fiber PK model at 100 mg administered every 12 hrs; type: functional, organism-based
Staphylococcus aureus [6] = assay: Bactericidal activity against Staphylococcus aureus assessed as viable bacterial count at 2 times MIC; type: functional
Staphylococcus aureus [7] = assay: Bactericidal activity against Staphylococcus aureus assessed as viable bacterial count at 4 times MIC; type: functional
Staphylococcus aureus [8] = assay: Bactericidal activity against methicillin-resistant Staphylococcus aureus infected in rabbit at 6 mg/kg of body weight administered every 8 hrs measured after 72 hrs; type: functional
Staphylococcus aureus [9] = assay: Antibacterial activity against methicillin-resistant Staphylococcus aureus SMH 32985 after 24 hrs by Etest; type: functional; settings: SMH 32985, 24 h
Staphylococcus aureus [10] = assay: Ratio of AUC to MIC in methicillin-resistant Staphylococcus aureus infected in in vitro hollow-fiber PK model at 100 mg administered every 12 hrs; type: functional
Staphylococcus aureus [11] = assay: Antibacterial activity against Staphylococcus aureus SMH 31236 infected in in vitro hollow-fiber model assessed as log reduction in viable bacterial count at 100 mg after 12 hrs; type: functional
In short: (§1)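 Hollow-fiber model at 37°C in 25% Mueller-Hinton broth with a peripheral-compartment inoculum of 10^6 CFU/ml. […] Samples were taken at 0–24 h and counted on nutrient agar (detection limit 2.0 x 10^2 CFU/ml). Run in triplicate.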

Staphylococcus aureus [12] = assay: Bactericidal activity against Staphylococcus aureus assessed as reduction log reduction in viable bacterial count at 0.5 to 1 times MIC; type: functional
[13] = T>MIC in Staphylococcus aureus infected rabbit; type: functional
Staphylococcus aureus [14] = assay: Ratio of AUC to MIC in methicillin-resistant Staphylococcus aureus infected in in vitro hollow-fiber PK model at 100 mg after 12 hrs; type: functional
Staphylococcus aureus [15] = assay: Antibacterial activity against Staphylococcus aureus SMH 26910 after 24 hrs by Etest; type: functional; settings: SMH 26910, 24 h
Staphylococcus aureus [16] = assay: AUBKC (24 hrs) in methicillin-resistant Staphylococcus aureus SMH 32985 infected in in vitro hollow-fiber PK model at 100 mg administered every 12 hrs; type: functional
In short: (§2)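 Peripheral compartment inoculated to 10^6 CFU/ml. Samples at 0–24 h were spiral-plated on nutrient agar (detection limit 2.0 x 10^2 CFU/ml). Area under the bacterial kill curve was taken over 0–24 h. Triplicate runs.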

Staphylococcus aureus [17] = assay: Ratio of AUC to MIC in methicillin-resistant Staphylococcus aureus infected in in vitro hollow-fiber PK model at 100 mg after 8 hrs; type: functional
Staphylococcus aureus [18] = assay: Antibacterial activity against methicillin-resistant Staphylococcus aureus SMH 32024 infected in in vitro hollow-fiber model assessed as log reduction in viable bacterial count at 100 mg administered every 12 hrs measured after 24 hrs; type: functional
In short: (§3)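 Hollow-fiber model at 37°C, 25% Mueller-Hinton broth, 10^6 CFU/ml inoculum in the peripheral compartment. […] Viable counts on nutrient agar (detection limit 2.0 x 10^2 CFU/ml). Read-out is log change in count at 24 h versus start. Triplicate.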

[19] = Half life in human serum; type: ADME, cell-free
Staphylococcus aureus [20] = assay: Antibacterial activity against Staphylococcus aureus SMH 26910 infected in in vitro hollow-fiber model assessed as log reduction in viable bacterial count at 100 mg after 12 hrs; type: functional; in short: as §1
[21] = Cmax in simulated human serum in in vitro hollow-fiber PK model at 100 mg administered every 12 hrs; type: ADME, organism-based; parameters: dose 100 mg; settings: in vitro hollow-fiber PK model simulating human serum
In short: (§4)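 Samples were taken at 0, 1, 2, 3, 4, 5, 6, 12 and 24 h. Concentrations were measured by bioassay on Penassay seed agar with Bacillus subtilis as indicator. Triplicate runs.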

Staphylococcus aureus [22] = assay: Antibacterial activity against methicillin-resistant Staphylococcus aureus SMH 32985 infected in in vitro hollow-fiber model assessed as log reduction in viable bacterial count at 100 mg administered every 12 hrs measured after 24 hrs; type: functional; in short: as §3
Staphylococcus aureus [23] = assay: Antibacterial activity against methicillin-resistant Staphylococcus aureus SMH 32024 infected in in vitro hollow-fiber model assessed as log reduction in viable bacterial count at 100 mg after 12 hrs; type: functional
Staphylococcus aureus [24] = assay: Antibacterial activity against methicillin-resistant Staphylococcus aureus SMH 32985 infected in in vitro hollow-fiber model assessed as log reduction in viable bacterial count at 100 mg after 12 hrs; type: functional
Staphylococcus aureus [25] = assay: Antibacterial activity against Staphylococcus aureus SMH 26910 infected in in vitro hollow-fiber model assessed as log reduction in viable bacterial count at 100 mg administered every 12 hrs measured after 24 hrs; type: functional; in short: as §1
[26] = Tmax in simulated human serum in in vitro hollow-fiber PK model at 100 mg administered every 12 hrs; type: ADME, cell-free; settings: in vitro hollow-fiber PK model simulating human serum; in short: as §4
Staphylococcus aureus [27] = assay: AUBKC (24 hrs) in […] Staphylococcus aureus SMH 26910 infected in in vitro hollow-fiber PK model at 100 mg administered every 12 hrs; type: functional; in short: as §2
[28] = Half life in simulated human serum in in vitro hollow-fiber PK model at 100 mg administered every 12 hrs; type: ADME, cell-free; settings: in vitro hollow-fiber PK model simulating human serum; in short: as §4
Staphylococcus aureus [29] = assay: AUBKC (24 hrs) in methicillin-resistant Staphylococcus aureus SMH 31236 infected in in vitro hollow-fiber PK model at 100 mg administered every 12 hrs; type: functional; in short: as §2
Staphylococcus aureus [30] = assay: Antibacterial activity against Staphylococcus aureus SMH 31236 after 24 hrs by Etest; type: functional; settings: SMH 31236, 24 h
Staphylococcus aureus [31] = assay: AUBKC (24 hrs) in methicillin-resistant Staphylococcus aureus SMH 32024 infected in in vitro hollow-fiber PK model at 100 mg administered every 12 hrs; type: functional; in short: as §2
Staphylococcus aureus [32] = assay: Antibacterial activity against methicillin-resistant Staphylococcus aureus SMH 32024 after 24 hrs by Etest; type: functional; settings: SMH 32024, 24 h
Staphylococcus aureus [33] = assay: Antibacterial activity against Staphylococcus aureus SMH 31236 infected in in vitro hollow-fiber model assessed as log reduction in viable bacterial count at 100 mg administered every 12 hrs measured after 24 hrs; type: functional; in short: as §1
Staphylococcus aureus [34] = assay: Ratio of AUC to MIC in methicillin-resistant Staphylococcus aureus infected in in vitro hollow-fiber PK model at 100 mg after 24 hrs; type: functional
[35] = Cmax in simulated human serum in in vitro hollow-fiber PK model at 600 mg administered every 24 hrs by HPLC; type: ADME, organism-based; parameters: dose 600 mg; settings: in vitro hollow-fiber PK model simulating human serum
[36] = Tmax in simulated human serum in in vitro hollow-fiber PK model at 600 mg administered every 24 hrs; type: ADME, cell-free; settings: in vitro hollow-fiber PK model simulating human serum
Staphylococcus aureus [37] = assay: Antibacterial activity against Staphylococcus aureus in murine thigh infection model; type: functional; settings: Thigh muscle
[38] = T>MIC in Staphylococcus aureus infected neutropenic mouse thigh infection model; type: functional, Thigh muscle
[39] = Cmax in simulated human serum in in vitro hollow-fiber PK model at 1 g administered every 12 hrs by fluorescence polarization immunoassay method; type: ADME, organism-based; parameters: dose 1 g; settings: in vitro hollow-fiber PK model simulating human serum
In short: (§5)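 Free vancomycin 1 g q12h simulated in a hollow-fiber model at 37°C with 25% Mueller-Hinton broth. […] Dosed into the dosing chamber at 0 and 12 h. Samples were taken at 0, 1, 2, 3, 4, 5, 6, 12 and 24 h, and concentrations measured by fluorescence polarization immunoassay. Triplicate experiments.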

Staphylococcus aureus [40] = assay: Bactericidal activity against methicillin-resistant Staphylococcus aureus infected in rabbit at 50 mg/kg of body weight administered every 8 hrs measured after 72 hrs; type: functional
[41] = Tmax in simulated human serum in in vitro hollow-fiber PK model at 1 g administered every 12 hrs; type: ADME, cell-free; settings: in vitro hollow-fiber PK model simulating human serum; in short: as §5
[42] = Half life in simulated human serum in in vitro hollow-fiber PK model at 1 g administered every 12 hrs; type: ADME, cell-free; settings: in vitro hollow-fiber PK model simulating human serum; in short: as §5

C[C@H]1c2cccc(O)c2C(=O)C2=C(O)[C@]3(O)C(=O)C(C(N)=O)=C(O)[C@@H](N(C)C)[C@@H]3[C@@H](O)[C@@H]21.O [DOXYCYCLINE]
Activity (Staphylococcus aureus [1]): Active | Activity (Staphylococcus aureus [2]): Active | Activity (Staphylococcus aureus [3]): Active | Activity (Staphylococcus aureus [4]): Active | Activity (Staphylococcus aureus [5]): Active | fold change (FC) (Staphylococcus aureus [6]): 0.5 | fold change (FC) (Staphylococcus aureus [7]): 0.5

CN(C)c1ccc(O)c2c1C[C@H]1C[C@H]3[C@H](N(C)C)C(O)=C(C(N)=O)C(=O)[C@@]3(O)C(O)=C1C2=O [MINOCYCLINE]
log10 CFU/g (Staphylococcus aureus [8]): 5.3 log10 CFU/g | MIC (Staphylococcus aureus [9]): 0.04 µg/mL (≈ 0.0874 µM) | RatioAUC/MIC (Staphylococcus aureus [10]): 200 | FC (Staphylococcus aureus [11]): 1.6 | FC (Staphylococcus aureus [12]): 1.5 | Log reduction in bacterial count (Staphylococcus aureus [1]): 1.5 | fT>MIC [13]: 100% | RatioAUC/MIC (Staphylococcus aureus [14]): 2.1 | MIC (Staphylococcus aureus [15]): 0.06 µg/mL (≈ 0.131 µM) | fold change (FC) (Staphylococcus aureus [16]): 79.7 | RatioAUC/MIC (Staphylococcus aureus [17]): 1.7 | FC (Staphylococcus aureus [18]): 0.2 | half-life [19]: 720 min | FC (Staphylococcus aureus [20]): 1.9 | Cmax [21]: 600 ng/mL | FC (Staphylococcus aureus [22]): 0.8 | FC (Staphylococcus aureus [23]): 0.8 | FC (Staphylococcus aureus [24]): 0.5 | FC (Staphylococcus aureus [25]): 1.4 | Tmax [26]: 2.3 h | fold change (FC) (Staphylococcus aureus [27]): 77.6 | half-life [28]: 720 min | fold change (FC) (Staphylococcus aureus [29]): 98.4 | MIC (Staphylococcus aureus [30]): 0.75 µg/mL (≈ 1.64 µM) | fold change (FC) (Staphylococcus aureus [31]): 77.2 | MIC (Staphylococcus aureus [32]): 0.19 µg/mL (≈ 0.415 µM) | FC (Staphylococcus aureus [33]): 0.1 | RatioAUC/MIC (Staphylococcus aureus [34]): 1.6

CO[C@H]1/C=C/O[C@@]2(C)Oc3c(C)c(O)c4c(O)c(c(/C=N/N5CCN(C)CC5)c(O)c4c3C2=O)NC(=O)/C(C)=C\C=C\[C@H](C)[C@H](O)[C@@H](C)[C@@H](O)[C@@H](C)[C@H](OC(C)=O)[C@@H]1C [RIFAMPIN]
Cmax [35]: 2000 ng/mL | Tmax [36]: 1.2 h

CN(C)c1cc(NC(=O)CNC(C)(C)C)c(O)c2c1C[C@H]1C[C@H]3[C@H](N(C)C)C(O)=C(C(N)=O)C(=O)[C@@]3(O)C(O)=C1C2=O [TIGECYCLINE]
MIC (Staphylococcus aureus [37]): 0.125 µg/mL (≈ 0.213 µM) | Activity (Staphylococcus aureus [1]): Active | Log reduction in bacterial count (Staphylococcus aureus [1]): 2 | fT>MIC [38]: >50%

CN[C@H](CC(C)C)C(=O)N[C@H]1C(=O)N[C@@H](CC(N)=O)C(=O)N[C@H]2C(=O)N[C@H]3C(=O)N[C@H](C(=O)N[C@H](C(=O)O)c4cc(O)cc(O)c4-c4cc3ccc4O)[C@H](O)c3ccc(c(Cl)c3)Oc3cc2cc(c3O[C@@H]2O[C@H](CO)[C@@H](O)[C@H](O)[C@H]2O[C@H]2C[C@](C)(N)[C@H](O)[C@H](C)O2)Oc2ccc(cc2Cl)[C@H]1O [VANCOMYCIN]
MIC (Staphylococcus aureus [9]): 1.5 µg/mL (≈ 1.04 µM) | Cmax [39]: 15000 ng/mL | MIC (Staphylococcus aureus [15]): 1.5 µg/mL (≈ 1.04 µM) | log10 CFU/g (Staphylococcus aureus [40]): 4.8 log10 CFU/g | Tmax [41]: 1 h | MIC (Staphylococcus aureus [32]): 1.5 µg/mL (≈ 1.04 µM) | half-life [42]: 360 min
